Active and inactive are the calls of the source. The rule behind the calls is not given here.
Assays:
NCI-H460 [1] = assay: Induction of apoptosis in human NCI-H460 cells assessed as non-viable necrotic cells at 10 uM after 6 hrs by annexinV-propidium iodide staining based flow cytometric analysis relative to control; format: functional
Method in brief: (§1)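 H460 cells plated for 6 h, then treated with 5, 10 or 20 μM. Cells washed, trypsin-EDTA detached and resuspended in PBS, then stained with annexin V and propidium iodide plus RNase and 0.1% Triton X-100 for 30 min at 37 °C before flow cytometry. Figure legend gives 6 h incubation.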

NCI-H460 [2] = assay: Cytotoxicity against human NCI-H460 cells assessed as reduction of cell viability at 5 to 20 uM after 24 hrs by CellTiter-Glo analysis; format: functional, cell-based
Method in brief: (§2)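 H460 cells (5 × 10^3/well) seeded overnight, then given fresh medium containing compound from DMSO stock (final 5, 10, 20 μM; 2.5–30 μM in the figure) for 24 h. Viability measured with CellTiter-Glo and expressed as percent of vehicle-treated cells; Student's t test.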

NCI-H460 [3] = assay: Induction of XBP-1 protein expression level in human NCI-H460 cells at 5 to 20 uM after 6 hrs by Western blot analysis; format: functional, cell-based
Method in brief: (§3)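 H460 cells exposed to 20 μM for varying times, or to a range of concentrations for 6 h. ATF-4 and XBP-1 protein measured by Western blot with actin as loading control.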

NCI-H460 [4] = assay: Cytotoxicity against human NCI-H460 cells after 72 hrs by MTT assay; format: functional, cell-based; conditions: NCI-H460, 72 h
Method in brief: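 H460 cells grown in RPMI 1640 with 5% FBS at 37 °C, 10% CO2, treated 24 h after seeding. Compounds in DMSO diluted into medium at final 100, 33.3, 11.1 and 3.7 μg/mL for 72 h. MTT (5 mg/mL in 0.9% NaCl) added for 3 h, formazan dissolved in DMSO and read at 570 nm; IC50 derived.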

NCI-H460 [5] = assay: Induction of apoptosis in human NCI-H460 cells assessed as activation of caspase 3 activity at 20 uM after 24 hrs by Western blot analysis; format: functional, cell-based
NCI-H460 [6] = assay: Induction of GRP78 protein expression in human NCI-H460 cells at 5 to 20 uM after 3 hrs by Western blot analysis; format: functional, cell-based
Method in brief: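 H460 cells treated for 3 h; GRP78 protein detected by Western blot with actin as loading control.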

NCI-H460 [7] = assay: Induction of CHOP protein expression in human NCI-H460 cells at 20 uM after 6 to 24 hrs by Western blot analysis; format: functional, cell-based
Method in brief: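 H460 cells treated for 6–24 h, or across a range of concentrations. CHOP protein measured by Western blot, densitometry expressed as percent of control; Student's t test.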

NCI-H460 [8] = assay: Induction of GRP78 mRNA expression in human NCI-H460 cells at 5 to 20 uM after 3 hrs by real time quantitative PCR analysis; format: functional, cell-based
Method in brief: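 H460 cells treated across a concentration range for 3 h. GRP78 mRNA quantified by RT-qPCR, normalized to β-actin and expressed as percent of vehicle.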

NCI-H460 [9] = assay: Cytotoxicity against human NCI-H460 cells assessed as reduction of cell viability at 5 to 30 uM after 24 hrs by CellTiter-Glo analysis; format: functional, cell-based; method in brief: as §2
NCI-H460 [10] = assay: Induction of apoptosis in human NCI-H460 cells assessed as viable cells at 10 uM after 6 hrs by annexinV-propidium iodide staining based flow cytometric analysis relative to control; format: functional; conditions: NCI-H460, 6 h, read-out: Activity; method in brief: as §1
NCI-H460 [11] = assay: Induction of apoptosis in human NCI-H460 cells assessed as viable cells at 20 uM after 6 hrs by annexinV-propidium iodide staining based flow cytometric analysis relative to control; format: functional; conditions: NCI-H460, 6 h, read-out: Activity; method in brief: as §1
NCI-H460 [12] = assay: Induction of ATF-4 protein expression level in human NCI-H460 cells at 5 to 20 uM after 6 hrs by Western blot analysis; format: functional, cell-based; method in brief: as §3
NCI-H460 [13] = assay: Induction of apoptosis in human NCI-H460 cells assessed as early apoptotic cells at 10 uM after 6 hrs by annexinV-propidium iodide staining based flow cytometric analysis relative to control; format: functional; method in brief: as §1
NCI-H460 [14] = assay: Induction of apoptosis in human NCI-H460 cells assessed as non-viable necrotic cells at 20 uM after 6 hrs by annexinV-propidium iodide staining based flow cytometric analysis relative to control; format: functional; method in brief: as §1
NCI-H460 [15] = assay: Induction of apoptosis in human NCI-H460 cells assessed as viable cells at 5 uM after 6 hrs by annexinV-propidium iodide staining based flow cytometric analysis relative to control; format: functional; conditions: NCI-H460, 6 h, read-out: Activity; method in brief: as §1
NCI-H460 [16] = assay: Induction of apoptosis in human NCI-H460 cells assessed as activation of caspase 9 activation at 20 uM after 24 hrs by Western blot analysis; format: functional, cell-based
NCI-H460 [17] = assay: Induction of apoptosis in human NCI-H460 cells assessed as non-viable necrotic cells at 5 uM after 6 hrs by annexinV-propidium iodide staining based flow cytometric analysis relative to control; format: functional; method in brief: as §1
NCI-H460 [18] = assay: Induction of apoptosis in human NCI-H460 cells assessed as late apoptotic cells at 20 uM after 6 hrs by annexinV-propidium iodide staining based flow cytometric analysis relative to control; format: functional; method in brief: as §1
NCI-H460 [19] = assay: Induction of apoptosis in human NCI-H460 cells assessed as late apoptotic cells at 10 uM after 6 hrs by annexinV-propidium iodide staining based flow cytometric analysis relative to control; format: functional; method in brief: as §1
NCI-H460 [20] = assay: Induction of apoptosis in human NCI-H460 cells at 5 to 30 uM after 24 hrs by flow cytometric analysis; format: functional, cell-based
NCI-H460 [21] = assay: Induction of CHOP mRNA expression in human NCI-H460 cells at 20 uM after 12 hrs by real time quantitative PCR analysis; format: functional, cell-based
Method in brief: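 H460 cells exposed to a concentration range for 6 or 12 h. CHOP mRNA measured by RT-PCR/qPCR and normalized to β-actin.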

[22] = target: Transcription factor Jun (Homo sapiens) (UniProt P05412); assay: Induction of c-Jun phosphorylation in human NCI-H460 cells at 20 uM after 12 hrs by Western blot analysis; format: cell-based
Transcription factor Jun (Homo sapiens), sequence (P05412 whole entry): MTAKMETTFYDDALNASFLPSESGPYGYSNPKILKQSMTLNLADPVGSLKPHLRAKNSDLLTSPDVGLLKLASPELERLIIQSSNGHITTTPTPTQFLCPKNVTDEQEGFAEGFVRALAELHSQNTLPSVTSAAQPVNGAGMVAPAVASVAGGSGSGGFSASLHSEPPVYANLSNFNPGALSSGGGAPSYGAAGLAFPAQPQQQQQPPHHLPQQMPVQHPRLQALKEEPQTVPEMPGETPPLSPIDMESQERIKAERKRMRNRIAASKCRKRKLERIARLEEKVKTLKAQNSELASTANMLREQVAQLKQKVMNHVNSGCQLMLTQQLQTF
Method in brief: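 H460 cells cultured in RPMI 1640 with 5% heat-inactivated FBS at 37 C, 10% CO2; exposed to 20 μM for a time course. Lysed at 0 C in Tris-HCl pH 7.4 buffer with NP40, SDS, and protease/phosphatase inhibitors. Phospho-c-Jun detected by Western blot with chemiluminescence, actin as loading control; band density quantified.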

NCI-H460 [23] = assay: Cytotoxicity against human NCI-H460 cells assessed as cell viability at 20 uM after 24 hrs by CellTiter-Glo analysis; format: functional; conditions: NCI-H460, 24 h, read-out: Activity; method in brief: as §2
NCI-H460 [24] = assay: Induction of apoptosis in human NCI-H460 cells assessed as late apoptotic cells at 5 uM after 6 hrs by annexinV-propidium iodide staining based flow cytometric analysis relative to control; format: functional; method in brief: as §1
NCI-H460 [25] = assay: Induction of apoptosis in human NCI-H460 cells at 20 uM after 6 hrs by flow cytometric analysis; format: functional; method in brief: as §1
NCI-H460 [26] = assay: Decrease in p53 expression in human NCI-H460 cells at 20 uM after 12 hrs by Western blot analysis; format: functional, cell-based
Method in brief: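 H460 cells exposed to 20 μM for varying times, or to a range of concentrations for 12 h. Lysates made in Tris-HCl pH 7.4/NaCl/NP40/SDS buffer with protease and phosphatase inhibitors, then probed for p53 by Western blot with chemiluminescent detection; bands quantified by densitometry.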

NCI-H460 [27] = assay: Induction of apoptosis in human NCI-H460 cells assessed as early apoptotic cells at 20 uM after 6 hrs by annexinV-propidium iodide staining based flow cytometric analysis relative to control; format: functional; method in brief: as §1
NCI-H460 [28] = assay: Induction of apoptosis in human NCI-H460 cells assessed as early apoptotic cells at 5 uM after 6 hrs by annexinV-propidium iodide staining based flow cytometric analysis relative to control; format: functional; method in brief: as §1

Compound: COc1cc(/C=C/C(=O)CC(=O)/C=C/c2ccc(O)c(OC)c2)ccc1O [CURCUMIN]
- Activity (NCI-H460 [1]): 0.23%
- Activity (NCI-H460 [2]): inactive
- Activity (NCI-H460 [3]): inactive
- IC50 (NCI-H460 [4]): 20.3 µM
- Activity (NCI-H460 [5]): inactive
- Activity (NCI-H460 [6]): inactive
- Activity (NCI-H460 [7]): inactive
- Activity (NCI-H460 [8]): inactive
- Activity (NCI-H460 [9]): inactive
- viability at 10 µM (NCI-H460 [10]): 89.2%
- viability at 20 µM (NCI-H460 [11]): 83.6%
- Activity (NCI-H460 [12]): inactive
- Activity (NCI-H460 [13]): 8.57%
- Activity (NCI-H460 [14]): 0.32%
- viability at 5 µM (NCI-H460 [15]): 87.9%
- Activity (NCI-H460 [16]): inactive
- Activity (NCI-H460 [17]): 0.46%
- Activity (NCI-H460 [18]): 4.06%
- Activity (NCI-H460 [19]): 2.06%
- Activity (NCI-H460 [20]): inactive
- Activity (NCI-H460 [21]): inactive
- Activity [22]: inactive
- viability at 20 µM (NCI-H460 [23]): 70%
- Activity (NCI-H460 [24]): 3.66%
- Activity (NCI-H460 [25]): 12.02%
- Activity (NCI-H460 [26]): inactive
- Activity (NCI-H460 [27]): 12.02%
- Activity (NCI-H460 [28]): 7.97%

Compound: O=C(/C=C/c1ccccc1Br)/C=C/c1ccccc1Br
- IC50 (NCI-H460 [4]): 5.78 µM

Compound: CN(C)CCCOc1ccc(/C=C2\CC/C(=C\c3ccc(OCCCN(C)C)cc3)C2=O)cc1
- IC50 (NCI-H460 [4]): 8.31 µM
